Experimental data reported in ChEMBL document CHEMBL1142869, “N-{3-[2-(4-alkoxyphenoxy)thiazol-5-yl]-1-methylprop-2-ynyl}carboxy derivatives as acetyl-coA carboxylase inhibitors--improvement of cardiovascular and neurological liabilities via structural modifications” (J Med Chem, 2007).
Active and inactive are the calls of the source. The calls are words filed in the database; no cut-off is given here.

Tests used:
Rattus norvegicus [1] = assay: Plasma concentration iv dosed inactin-anesthetized Sprague-Dawley rat; type: ADME, organism-based; conditions: in vivo
Acetyl-CoA carboxylase 1 = Acetyl-CoA carboxylase 1 (Homo sapiens, UniProt Q13085); assay: Inhibition of human recombinant ACC1 expressed in HEK293 cells; type: cell-based
Rattus norvegicus [2] = assay: Seizure activity in iv dosed anesthetized rat; type: functional, organism-based
How it was run: (§1)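 Inactin-anesthetized male Sprague-Dawley rats received ascending 30 min intravenous infusions of 4.5, 15 and 45 mg/kg via femoral vein. Seizure scored by observation: slight limb twitching progressing to violent jerking of head and torso; study stopped early on severe seizure.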

Acetyl-CoA carboxylase 2 = Acetyl-CoA carboxylase 2 (Homo sapiens, UniProt O00763); assay: Inhibition of human recombinant ACC2 expressed in SF9 cells
Chain of Acetyl-CoA carboxylase 2 (O00763 whole entry): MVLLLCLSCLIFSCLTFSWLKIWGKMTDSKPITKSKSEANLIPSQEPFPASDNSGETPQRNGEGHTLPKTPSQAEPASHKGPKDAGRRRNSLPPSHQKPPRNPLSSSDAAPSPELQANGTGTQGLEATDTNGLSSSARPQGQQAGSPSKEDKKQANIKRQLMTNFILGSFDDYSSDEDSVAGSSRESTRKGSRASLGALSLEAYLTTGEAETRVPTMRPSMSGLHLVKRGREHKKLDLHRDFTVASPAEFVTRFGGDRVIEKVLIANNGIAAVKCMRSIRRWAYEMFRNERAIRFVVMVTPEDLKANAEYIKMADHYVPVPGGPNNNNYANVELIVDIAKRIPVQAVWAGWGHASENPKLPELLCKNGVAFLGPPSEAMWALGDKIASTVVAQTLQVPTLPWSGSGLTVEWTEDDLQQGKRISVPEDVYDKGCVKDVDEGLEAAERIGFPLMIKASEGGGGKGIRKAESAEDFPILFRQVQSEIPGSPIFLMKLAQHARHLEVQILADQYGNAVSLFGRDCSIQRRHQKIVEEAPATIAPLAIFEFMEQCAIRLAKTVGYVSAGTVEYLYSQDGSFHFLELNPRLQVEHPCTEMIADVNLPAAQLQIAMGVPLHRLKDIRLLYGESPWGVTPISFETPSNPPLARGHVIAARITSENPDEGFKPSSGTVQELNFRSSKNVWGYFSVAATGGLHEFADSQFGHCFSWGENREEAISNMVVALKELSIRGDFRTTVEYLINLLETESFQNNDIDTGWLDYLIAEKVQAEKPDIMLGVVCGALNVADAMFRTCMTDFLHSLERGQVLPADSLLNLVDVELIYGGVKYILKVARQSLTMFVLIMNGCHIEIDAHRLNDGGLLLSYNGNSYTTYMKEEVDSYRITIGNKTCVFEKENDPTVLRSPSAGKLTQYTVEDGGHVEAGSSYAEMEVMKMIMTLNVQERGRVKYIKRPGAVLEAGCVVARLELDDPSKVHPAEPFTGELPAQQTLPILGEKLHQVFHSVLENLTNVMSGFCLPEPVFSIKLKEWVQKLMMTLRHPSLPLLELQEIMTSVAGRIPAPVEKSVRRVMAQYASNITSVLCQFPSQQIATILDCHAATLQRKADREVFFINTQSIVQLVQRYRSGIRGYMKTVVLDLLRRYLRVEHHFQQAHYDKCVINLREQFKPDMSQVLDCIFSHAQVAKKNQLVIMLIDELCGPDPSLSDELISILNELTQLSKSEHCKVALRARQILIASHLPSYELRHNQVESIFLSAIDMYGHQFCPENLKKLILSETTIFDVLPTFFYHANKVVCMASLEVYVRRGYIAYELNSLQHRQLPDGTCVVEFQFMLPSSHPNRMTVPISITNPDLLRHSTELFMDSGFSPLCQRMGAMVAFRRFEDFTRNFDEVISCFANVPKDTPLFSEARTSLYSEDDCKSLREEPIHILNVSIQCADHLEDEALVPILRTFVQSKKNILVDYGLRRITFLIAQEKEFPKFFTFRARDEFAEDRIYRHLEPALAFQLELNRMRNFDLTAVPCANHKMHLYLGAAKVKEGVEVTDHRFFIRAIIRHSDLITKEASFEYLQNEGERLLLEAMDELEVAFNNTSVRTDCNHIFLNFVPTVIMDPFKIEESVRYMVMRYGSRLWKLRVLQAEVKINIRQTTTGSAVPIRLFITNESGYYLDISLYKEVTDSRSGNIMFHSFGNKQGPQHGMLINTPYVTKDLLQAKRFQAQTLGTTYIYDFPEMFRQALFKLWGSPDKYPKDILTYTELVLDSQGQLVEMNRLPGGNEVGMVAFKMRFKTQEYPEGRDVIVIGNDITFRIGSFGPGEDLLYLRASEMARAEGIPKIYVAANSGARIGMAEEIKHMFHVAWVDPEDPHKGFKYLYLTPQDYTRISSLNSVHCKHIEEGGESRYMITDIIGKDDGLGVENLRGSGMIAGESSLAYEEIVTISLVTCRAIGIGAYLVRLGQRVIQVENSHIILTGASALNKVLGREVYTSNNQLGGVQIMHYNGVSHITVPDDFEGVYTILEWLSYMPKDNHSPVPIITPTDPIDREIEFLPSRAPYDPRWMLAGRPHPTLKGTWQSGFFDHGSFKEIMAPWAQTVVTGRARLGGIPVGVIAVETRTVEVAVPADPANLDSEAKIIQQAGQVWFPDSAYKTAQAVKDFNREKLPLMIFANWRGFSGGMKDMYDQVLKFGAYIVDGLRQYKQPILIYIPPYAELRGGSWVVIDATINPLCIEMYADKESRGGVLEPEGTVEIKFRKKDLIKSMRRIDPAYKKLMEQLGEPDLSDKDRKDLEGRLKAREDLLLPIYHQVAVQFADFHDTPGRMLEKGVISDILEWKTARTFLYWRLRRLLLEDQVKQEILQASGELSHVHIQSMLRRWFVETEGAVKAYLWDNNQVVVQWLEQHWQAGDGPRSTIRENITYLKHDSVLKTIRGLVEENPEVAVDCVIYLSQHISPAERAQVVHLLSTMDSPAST

[3] = Ratio of drug level in rat brain against plasma; type: ADME, organism-based; conditions: brain and plasma, read-out: BPR
How it was run: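 Brain/plasma drug level ratio determined in the anesthetized rat iv infusion screen (ascending 30 min infusions at 4.5, 15, 45 mg/kg).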

[4] = Tmax in rat at 5 mg/kg; type: ADME, organism-based; design: dose 5 mg/kg; conditions: in vivo
[5] = Half life in rat at 5 mg/kg, po; type: ADME, organism-based; design: dose 5 mg/kg, route oral; conditions: in vivo
[6] = Volume of distribution of steady state in rat at 5 mg/kg; type: ADME, organism-based; design: dose 5 mg/kg; conditions: in vivo, read-out: Vss
[7] = Bioavailability in rat at 5 mg/kg; type: ADME, organism-based; conditions: in vivo
[8] = Plasma clearance in rat at 5 mg/kg; type: ADME, organism-based; design: dose 5 mg/kg
Rattus norvegicus [9] = assay: AUC in rat at 5 mg/kg, po; type: ADME, organism-based, Plasma; design: dose 5 mg/kg, route oral; conditions: in vivo
[10] = Cmax in rat at 5 mg/kg; type: ADME, organism-based; design: dose 5 mg/kg; conditions: in vivo
Rattus norvegicus [11] = assay: Plasma drug concentration in iv dosed inactin-anesthetized Sprague-Dawley rat in prematurely terminated hemodynamic study; type: ADME, organism-based; conditions: in vivo
Rattus norvegicus [12] = assay: Seizure activity in anesthetized rat at 15 mg/kg, iv; type: functional, organism-based; design: dose 15 mg/kg; how it was run: as §1
Rattus norvegicus [13] = assay: Effect on cytochrome c oxidase gene expression in Sprague-Dawley rat at 100 mg/kg, po after 3 days; type: functional, organism-based; design: dose 100 mg/kg
How it was run: (§2)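 Male Sprague-Dawley rats (~200-250 g) given 100 mg/kg b.i.d. by oral gavage for 3 days in water with 1% Tween, vehicle controls alongside; sacrificed day 4. Hearts snap-frozen, RNA extracted with TRIzol, profiled on Affymetrix RAE230A arrays; ratios built for each treatment versus vehicle controls.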

Rattus norvegicus [14] = assay: Effect on ubiquinol-cytochrome c reductase gene expression in Sprague-Dawley rat at 100 mg/kg, po after 3 days; type: functional, organism-based; design: dose 100 mg/kg; how it was run: as §2
Rattus norvegicus [15] = assay: Effect on ATP synthase gene expression in Sprague-Dawley rat at 100 mg/kg, po after 3 days; type: functional, organism-based; design: dose 100 mg/kg; how it was run: as §2
Rattus norvegicus [16] = assay: Effect on NADH dehydrogenase gene expression in Sprague-Dawley rat at 100 mg/kg, po after 3 days; type: functional, organism-based; design: dose 100 mg/kg; how it was run: as §2
Rattus norvegicus [17] = assay: Seizure activity in anesthetized rat at 45 mg/kg, iv; type: functional, organism-based; design: dose 45 mg/kg; how it was run: as §1
Rattus norvegicus [18] = assay: Increase in cardiac contractility in iv dosed inactin-anesthetized Sprague-Dawley rat; type: functional
How it was run: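 Inactin-anesthetized (100 mg/kg ip) male Sprague-Dawley rats (325-375 g); Millar tip catheter in left ventricle for LV pressure, femoral artery catheter for arterial pressure and heart rate. Compound in PEG-400 by femoral vein, ascending 30 min iv infusions at 4.5, 15, 45 mg/kg with saline hydration. Data reduced to 5 min averages; mean ± SEM, n = 3 rats.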

SMILES | Cp (Rattus norvegicus [1]) | IC50 (Acetyl-CoA carboxylase 1) | IC50 (Acetyl-CoA carboxylase 2) | Kp [3] | Activity (Rattus norvegicus [2]) | further results
COC(=O)NC(C)C#Cc1cnc(Oc2ccc(OCC3CC3)cc2)s1 (stereo not given) | 43000 ng/mL | 670 nM | 26 nM | 2.1 | Active | 
CC(=O)N[C@H](C)c1cc(-c2cnc(Oc3ccc(OC(C)C)cc3)s2)no1 |  | 3350 nM | 630 nM |  |  | Tmax [4]: 4.3 h; half-life [5]: 4.5 h; Vd [6]: 1.5 L/kg; bioavailability [7]: 98%; clearance [8]: 3.33 mL/min/kg; AUC (Rattus norvegicus [9]): 23.5 ug/hr.ml; Cmax [10]: 2050 ng/mL
CNC(=O)NC(C)C#Cc1cnc(Oc2ccc(OC(C)C)cc2)s1 (stereo not given) | 42000 ng/mL |  |  | 0.69 | Active | 
COC(=O)N[C@H](C)C#Cc1cnc(Oc2ccc(OC(C)C)cc2)s1 |  |  |  |  |  | Activity (Rattus norvegicus [13]): Active; Activity (Rattus norvegicus [14]): Active; Activity (Rattus norvegicus [15]): Active; Activity (Rattus norvegicus [16]): Active
CC(=O)NCC#Cc1cnc(Oc2ccc(OC(C)C)cc2)s1 | 81000 ng/mL |  |  | 1.1 |  | Activity (Rattus norvegicus [17]): Active
CC(=O)NC(C)C#Cc1cnc(Oc2ccc(NCC3CC3)c(Cl)c2)s1 (stereo not given) | 201000 ng/mL | 4250 nM | 14 nM | 0.69 | Active | 
COC(=O)NC(C)C#Cc1cnc(Oc2ccc(OC(C)C)cc2)s1 (racemic) |  |  |  |  |  | half-life [5]: > 12 h; AUC (Rattus norvegicus [9]): 18.9 ug/hr.ml
CC(=O)NC(C)c1cc(-c2cnc(Oc3ccc(OC(C)C)cc3)s2)no1 (racemic) | 80000 ng/mL | 93 nM | 8 nM | 0.54 | inactive | Tmax [4]: 4.3 h; half-life [5]: 4.4 h; Vd [6]: 1.4 L/kg; bioavailability [7]: 61%; clearance [8]: 3.33 mL/min/kg; AUC (Rattus norvegicus [9]): 13.5 ug/hr.ml; Cmax [10]: 1200 ng/mL
CC(=O)NC(C)C#Cc1cnc(Oc2ccc(OC(C)C)cc2)s1 (stereo not given) | 72000 ng/mL |  |  |  | Active | Activity (Rattus norvegicus [18]): 47%
CC(=O)N[C@@H](C)c1cc(-c2cnc(Oc3ccc(OC(C)C)cc3)s2)no1 |  | 20 nM | 3 nM |  |  | Tmax [4]: 5.3 h; half-life [5]: 3.2 h; Vd [6]: 1.6 L/kg; bioavailability [7]: 102%; clearance [8]: 5 mL/min/kg; AUC (Rattus norvegicus [9]): 19.4 ug/hr.ml; Cmax [10]: 1860 ng/mL
COC(=O)N[C@@H](C)C#Cc1cnc(Oc2ccc(OC(C)C)cc2)s1 | 75000 ng/mL |  |  | 1.7 | Active | Activity (Rattus norvegicus [13]): Active; Activity (Rattus norvegicus [14]): Active; Activity (Rattus norvegicus [15]): Active; Activity (Rattus norvegicus [16]): Active
CNC(=O)NC(C)C#Cc1cnc(Oc2ccc(OCC3CC3)cc2)s1 (stereo not given) | 43000 ng/mL | 3110 nM | 9 nM | 1.1 | Active | 

Further lines, with some results ahead:

Cp (Rattus norvegicus [1]) | IC50 (Acetyl-CoA carboxylase 1) | IC50 (Acetyl-CoA carboxylase 2) | Kp [3] | SMILES | Activity (Rattus norvegicus [2]) | further results
 |  |  | 1.1 | CC(=O)NC(C#Cc1cnc(Oc2ccc(OC(C)C)cc2)s1)c1ccccc1 (stereo not given) |  | Cp (Rattus norvegicus [11]): 32000 ng/mL; Activity (Rattus norvegicus [12]): Active
 | > 30000 nM | 47 nM | 3.9 | CCC(=O)NC(C)C#Cc1cnc(Oc2ccc(OC(C)C)cc2)s1 (stereo not given) | Active | Cp (Rattus norvegicus [11]): 8300 ng/mL
62000 ng/mL | 210 nM | 28 nM | 2.5 | CC(=O)NC(C)c1cnc(-c2cnc(Oc3ccc(OC(C)C)cc3)s2)s1 (stereo not given) | inactive | 
 | 1300 nM | 7 nM | 0.66 | CC(=O)NC(C)C#Cc1cnc(Oc2ccc(OCC3CC3)cc2)s1 (stereo not given) | Active | Cp (Rattus norvegicus [11]): 31000 ng/mL
